Results on ten compounds are retold here after ChEMBL document CHEMBL1121437, “Structure--antitubulin activity relationship in steganacin congeners and analogues. Inhibition of tubulin polymerization in vitro by (+/-)-isodeoxypodophyllotoxin” (J Med Chem, 1980).

Test [1] deals with T1, Tubulin (Sus scrofa, UniProt P02554+P02550). The test is described as follows: (§1) Tested for the inhibition of polymerization rate of tubulin microtubule assembly. In kind it is functional. Put shortly: (§2)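 Porcine brain tubulin (three cycles, ca. 1 mg/mL, 15% MAPs) in 0.1 M MES, 0.5 mM MgCl2, 1 mM EGTA, 1 mM GTP, pH 6.6. Compound (from 10^-2 M DMSO stock) preincubated with tubulin 1 h at 37 °C, cooled to 4 °C for 30 min, then warmed to 37 °C. Turbidity followed at 350 nm. I50 = concentration halving maximum polymerization rate.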

Test [2] addresses T1, Tubulin. The test is described as follows: Binding affinity against tubulin using [3H]colchicine as radioligand. In kind it is protein assay.
The target in test [3] is T1, Tubulin. The test is described as follows: Binding affinity against tubulin usingf [3H]-colchicine as radioligand. In kind it is protein assay.
The target of test [4] is Tubulin (Sus scrofa) (UniProt P02554+P02550). The description is as §1. The format is functional. Put shortly: as §2
Tubulin (Sus scrofa), sequence (P02550 whole entry, looked up): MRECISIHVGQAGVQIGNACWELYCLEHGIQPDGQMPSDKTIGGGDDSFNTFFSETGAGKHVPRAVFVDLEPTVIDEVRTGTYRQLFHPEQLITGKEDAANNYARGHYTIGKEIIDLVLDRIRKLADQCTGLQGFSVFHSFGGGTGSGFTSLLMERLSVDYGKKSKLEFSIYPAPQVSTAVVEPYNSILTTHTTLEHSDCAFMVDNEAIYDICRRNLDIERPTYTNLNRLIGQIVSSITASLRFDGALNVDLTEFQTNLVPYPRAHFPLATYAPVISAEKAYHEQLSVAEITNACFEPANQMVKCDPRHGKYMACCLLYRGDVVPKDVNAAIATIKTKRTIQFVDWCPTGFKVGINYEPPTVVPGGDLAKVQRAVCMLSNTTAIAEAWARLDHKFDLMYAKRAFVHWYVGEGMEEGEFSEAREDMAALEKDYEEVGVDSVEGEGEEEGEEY
Tubulin (Sus scrofa), sequence (P02554 whole entry, looked up): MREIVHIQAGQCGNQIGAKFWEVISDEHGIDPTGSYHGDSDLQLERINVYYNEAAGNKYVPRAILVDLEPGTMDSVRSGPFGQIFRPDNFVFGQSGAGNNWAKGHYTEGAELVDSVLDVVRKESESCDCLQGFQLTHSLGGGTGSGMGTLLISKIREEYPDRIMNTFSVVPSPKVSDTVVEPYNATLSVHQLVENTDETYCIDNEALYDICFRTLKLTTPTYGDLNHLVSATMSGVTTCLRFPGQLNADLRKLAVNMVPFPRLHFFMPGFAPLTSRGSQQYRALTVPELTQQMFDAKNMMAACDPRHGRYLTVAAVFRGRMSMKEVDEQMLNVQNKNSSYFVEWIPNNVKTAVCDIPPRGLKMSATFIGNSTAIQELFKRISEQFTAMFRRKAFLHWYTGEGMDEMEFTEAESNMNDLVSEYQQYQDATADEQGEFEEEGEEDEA

In the case of `COc1cc([C@@H]2c3cc4c(cc3CC3COC(=O)[C@@H]32)OCO4)cc(OC)c1OC` (mixture of isomers), the I50 in test [1] was determined as 2.1 µM. In test [2], the Ki came out at 201 µM.

Turning to `COc1cc2c(c(OC)c1OC)-c1cc3c(cc1[C@@H](OC(C)=O)C1COC(=O)[C@H]1C2)OCO3` (stereo partly drawn) [STEGANACIN], in test [1], the I50 came out at 3.5 µM. This compound also showed a Ki in test [2] of 10.5 µM.

In test [1], `COc1cc2c(c(OC)c1OC)-c1cc3c(cc1C(=O)[C@@H]1COC(=O)[C@H]1C2)OCO3` (stereo in doubt; 5) yielded an I50 of 125 µM. The Ki in test [2] worked out at 178 µM.

On to `COc1cc2c(c(OC)c1OC)-c1cc3c(cc1C(=O)[C@@H]1COC(=O)[C@H]1C2)OCO3` (stereo in doubt; 9), for which the inhibition constant Ki in test [3] was determined as […]. The compound further gave an I50 in test [1] of 110 µM.

In test [1], `COc1cc2c(c(OC)c1OC)-c1cc3c(cc1C(=O)[C@@H]1COC(=O)[C@H]1C2)OCO3` (stereo in doubt; 17) came in with an I50 of 162 µM.

As for `COc1cc2c(c(OC)c1OC)-c1cc3c(cc1C(=O)[C@@H]1COC(=O)[C@H]1C2)OCO3` (stereo in doubt; 13), in test [1], the I50 came to 375 µM.

`COc1cc2c(c(OC)c1OC)-c1cc3c(cc1C[C@@H]1COC(=O)[C@@H]1C2)OCO3`: the I30 in test [4] turned out to be 700 µM. This compound also had an I50 in test [1] of 5 µM. The same compound showed a Ki in test [2] of 32 µM.

On to `COc1cc2c(c(OC)c1OC)-c1cc3c(cc1C[C@@H]1COC(=O)[C@H]1C2)OCO3`, for which, in test [4], the I20 came out at 70 µM. Moreover, the I50 in test [1] came out at 60 µM. The compound also yielded a Ki in test [2] of 100 µM.

In turn, `COc1cc(CC2CCOC2=O)c(-c2cc3c(cc2CO)OCO3)c(OC)c1OC` (stereo not drawn) displayed a Ki in test [2] of 185 µM.

Compound `COc1cc2c(c(OC)c1OC)-c1cc3c(cc1C(=O)[C@@H]1COC(=O)[C@H]1C2)OCO3` (stereo in doubt; 12) showed an I50 in test [1] of 450 µM.

One may read the Ki as the equilibrium dissociation constant of an inhibitor or competing ligand from its target. Lower therefore signals tighter binding.
